Bioassay records: PubChem BioAssay, Sanford-Burnham Center for Chemical Genomics
SENP8 block-1: inhibitors of human SENP8 protease | Q96LD8 | purified SENP8, Z-RLRGG-aminoluciferin cleavage, luminescence | inhibition, % at 10 µM | hit rate 1.2% among 330,000 | AID 2540; in the data active means inhibition above about 50%
Target sequence (Q96LD8 whole entry, looked up): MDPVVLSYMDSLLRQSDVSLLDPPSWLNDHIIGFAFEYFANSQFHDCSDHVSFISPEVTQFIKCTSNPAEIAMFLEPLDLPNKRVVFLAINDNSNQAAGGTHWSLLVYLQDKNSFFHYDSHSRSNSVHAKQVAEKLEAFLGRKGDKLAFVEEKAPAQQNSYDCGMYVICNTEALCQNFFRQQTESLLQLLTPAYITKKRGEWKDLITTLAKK
SENP1 FRET inh: inhibitors of human SENP1 SUMO protease catalytic domain; Q9P0U3; recombinant SENP1 catalytic domain, CyPet-SUMO1-YPet FRET cleavage; inhibition, % at 10 µM; hit rate 0.21% among 360,000; AID 624204;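 active means inhibition at least 30% at 10 µM, raw YFP signal under a set limit, fluorescence ratio 0.5 to 1.5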
Target sequence (Q9P0U3 419-644 limits assumed): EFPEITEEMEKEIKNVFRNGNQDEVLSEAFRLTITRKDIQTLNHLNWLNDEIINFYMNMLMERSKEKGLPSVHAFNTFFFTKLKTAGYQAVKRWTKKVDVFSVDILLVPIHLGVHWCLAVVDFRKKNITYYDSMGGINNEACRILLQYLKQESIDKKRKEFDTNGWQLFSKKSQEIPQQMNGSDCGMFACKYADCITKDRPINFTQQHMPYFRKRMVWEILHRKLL
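Test system: hSENP1 catalytic domain, recombinant; Amount: 20 pM final SENP1 enzyme; Medium: Tris pH 8 buffer plus EDTA, NaCl, BME, BSA, NP40, catalase; Schedule: 50 min enzyme reaction, room temperature, light-protected; Technique: FRET fluorescence in CFP and YFP emission channels; Controls: no-enzyme wells low, DMSO-plus-enzyme wells high control.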
SENP8 block-2: blocks human SENP8 cleavage of Nedd8 substrate; AID 602440; recombinant SENP8, Nedd8 substrate fluorescence; inhibition, % at 20 µM; hit rate 0.64% among 360,000; Q96LD8; in the data active means inhibition mostly above about 40%, no sharp cut-off; inactive means mostly below about 27%
SENP6 block: blocks the human protease SENP6 | Recombinant SENP6 catalytic domain, aminoluciferin luminescence | inhibition, % at 10 µM | hit rate 1.8% among 330,000 | AID 2599;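 active means inhibition above about 50% at the single tested dose, limit read from the data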
SENP7 block: blocks the human protease SENP7; Q9BQF6; recombinant SENP7, Z-RLRGG-aminoluciferin luminescence, 40 min; inhibition, % at 5 µM; hit rate 1.5% among 330,000; AID 434973;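 active means inhibition above about 50% at the single test dose, limit read from the data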
SENP8 confirm: human SENP8 inhibition, confirmed | inhibition, % at 12.5 µM | shares compounds with SENP7 block | Recombinant SENP8, Z-RLRGG-aminoluciferin luminescence, 60 min | hit rate 40% among 6,200;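 active means mean inhibition across replicates above about 50%, limit read from the data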
SENP6 confirm: confirmation of human SENP6 protease inhibitors | shares compounds with SENP7 block | recombinant SENP6, Z-RLRGG-aminoluciferin luminescence | inhibition, % at 12.5 µM | hit rate 58% among 6,200 | AID 488915
SENP7 conf: confirmation of human SENP7 protease inhibitors; inhibition, % at 12.5 µM; recombinant SENP7, Z-RLRGG-aminoluciferin luminescence, 40 min; hit rate 69% among 6,200; AID 488917; shares compounds with SENP7 block
Casp3 select: selectivity test for SENP inhibitors: human caspase-3 inhibition | hit rate 60% among 6,200 | AID 488918 | purified caspase-3, Z-DEVD-aminoluciferin luminescence, 60 min | shares compounds with SENP7 block | inhibition, % at 12.5 µM;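 active means mean inhibition above about 50%, limit read from the data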
Target sequence (P42574 28-227 limits assumed): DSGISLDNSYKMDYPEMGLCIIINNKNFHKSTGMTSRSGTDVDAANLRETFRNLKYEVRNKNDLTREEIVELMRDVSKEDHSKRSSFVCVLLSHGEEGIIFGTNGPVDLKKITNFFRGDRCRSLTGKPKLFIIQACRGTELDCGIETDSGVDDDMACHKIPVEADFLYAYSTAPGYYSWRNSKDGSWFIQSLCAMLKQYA
SENP luc ctr: interferes with luciferase luminescence in SENP counter-screen. Pre-incubated SENP8/Z-RLRGG-aminoluciferin, luciferase luminescence interference. hit rate 39% among 6,200. shares compounds with SENP7 block. inhibition, % at 12.5 µM. AID 488919;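 active means mean inhibition above about 50% when retested at one dose, limit read from the data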
Of the large screens only hits and unclear results are named; the others gave an inactive call (follow-up assays come after a bar, where shown). The list is not random: actives were taken first. Their share in the collection is about 2.5%.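 How the source made its calls, unless noted: active means mean inhibition above about 50% in the one-dose retest (limit read from the data); inactive means the rest.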

CCN(CC)S(=O)(=O)c1ccc(OC)c(NC(=O)c2cc(=O)[nH]c3ccccc23)c1	none
Cc1c(C)c2ccc(OCC(=O)Nc3ccccn3)c(C)c2oc1=O	SENP8 block-1 92, SENP6 block 98, SENP7 block 100 | SENP8 confirm 59 | SENP6 confirm 88 | SENP7 conf inactive | Casp3 select 93 | SENP luc ctr inactive
CCCc1cc(C(=O)N(C)CC(=O)Nc2ccc(OCC)c(OCC)c2)sc1C	none
COc1ccccc1C(=O)N/C(=N/c1nc(C)cc(C)n1)Nc1ccccc1	none
CC1CCCN(C2=C(NS(=O)(=O)c3ccc(Br)cc3)C(=O)c3ccccc3C2=O)C1 (centres undefined)	none
COc1ccccc1-c1nc2cc3ccccc3cc2nc1-c1ccccc1	SENP6 block 51 | SENP8 confirm inactive | SENP6 confirm inactive | SENP7 conf inactive | Casp3 select inactive | SENP luc ctr inactive
O=C(N/N=C\c1ccc(O)c([N+](=O)[O-])c1)C1COc2ccccc2O1 (centres undefined)	none
Cc1ccccc1-c1nc2sc(C)c(C)c2c(=O)o1	SENP8 block-1 60.8, SENP6 block 77.2, SENP7 block 83.2 | SENP8 confirm inactive | SENP6 confirm inactive | SENP7 conf inactive | Casp3 select inactive | SENP luc ctr inactive
O=C(COC(=O)c1cccnc1Cl)c1ccccc1	SENP6 block 78.5, SENP7 block 65.4 | SENP8 confirm 56.3 | SENP6 confirm 52.7 | SENP7 conf 87.0 | Casp3 select 86.0 | SENP luc ctr 71.1
COc1ncccc1-c1nnn(-c2ccc(F)cc2)n1	SENP8 block-1 67, SENP6 block 73, SENP7 block 70 | SENP8 confirm 71 | SENP6 confirm 75 | SENP7 conf 93 | Casp3 select 81 | SENP luc ctr 69
O=C(Nc1cccc([N+](=O)[O-])c1)c1ccc2snnc2c1	none
O=C(CC1CCCC1)N1CCN(S(=O)(=O)c2cccc(Br)c2)CC1	none (no result: SENP8 block-1, SENP6 block, SENP7 block)
O=C(Nc1sc2c(c1C(=O)O)CCC2)c1ccco1	SENP8 block-1 91, SENP6 block 97, SENP7 block 91 | SENP8 confirm 94 | SENP6 confirm 94 | SENP7 conf 101 | Casp3 select 96 | SENP luc ctr 93
CCOC(=O)c1c(NC(=O)c2ccco2)n(C2CCCCC2)c2nc3ccccc3nc12	SENP8 block-1 51, SENP6 block 73 | SENP8 confirm inactive | SENP6 confirm inactive | SENP7 conf inactive | Casp3 select inactive | SENP luc ctr inactive
Cc1cc([N+](=O)[O-])cc(/C=N\NC(=O)C2COc3ccccc3O2)c1O (centres undefined)	SENP6 block 64.0 | SENP8 confirm inactive | SENP6 confirm inactive | SENP7 conf 66.1 | Casp3 select inactive | SENP luc ctr inactive
CCCc1ccc(OCC(=O)NNC(=O)c2cccnc2)cc1	none
COc1ccc(S(=O)(=O)N2CCC(C(=O)NCc3cccnc3)CC2)cc1OC	none
O=C(Nc1nnc(CSCc2ccccc2F)s1)c1cccc([N+](=O)[O-])c1	SENP6 block 56 | SENP8 confirm inactive | SENP6 confirm inactive | SENP7 conf inactive | Casp3 select inactive | SENP luc ctr inactive
Cc1cc(C(=O)COc2cccc([N+](=O)[O-])c2)c(C)n1C1CC1	SENP6 block 58 | SENP8 confirm 67 | SENP6 confirm 63 | SENP7 conf 89 | Casp3 select 66 | SENP luc ctr inactive
CSc1ccc(CNCC2CCCO2)cc1 (centres undefined)	none
O=C1/C(=C/c2ccccc2)CCCc2ccccc21	SENP8 block-1 76, SENP6 block 70, SENP7 block 66 | SENP8 confirm 89 | SENP6 confirm 93 | SENP7 conf 97 | Casp3 select 76 | SENP luc ctr 83
COc1ccc(/C(C)=N/N2CCCCC2)c(O)c1	none
O=c1c2ccccc2nnn1CSc1ccc2ccccc2n1	none
Cc1ccc(COn2c(-c3ccc(Cl)cc3)nc3ccc([N+](=O)[O-])cc32)cc1	SENP6 block 67.2, SENP7 block 56.0 | SENP8 confirm inactive | SENP6 confirm inactive | SENP7 conf inactive | Casp3 select inactive | SENP luc ctr inactive
Cc1ccc(/C(N)=N/OC(=O)c2cccs2)cc1	SENP8 block-1 68.3, SENP6 block 73.0, SENP7 block 67.3 | SENP8 confirm 58.4 | SENP6 confirm 64.9 | SENP7 conf 91.2 | Casp3 select 73.0 | SENP luc ctr 60.1
N#Cc1ccsc1NC(=O)COC(=O)c1ccc(Br)o1	none
O=c1c2c(nc3cc(-c4cccc(Cl)c4)[nH]n13)CCC2	SENP6 block 50, SENP7 block 57 | SENP8 confirm inactive | SENP6 confirm inactive | SENP7 conf inactive | Casp3 select inactive | SENP luc ctr inactive
COc1ccc(-c2noc(-c3cccnc3)n2)cc1OC	none
CN(CCOc1ccccc1)C(=O)c1ccc2c(c1)OCO2	none
CC(=O)c1sc(NC(=O)c2cccc(C)c2)nc1C	SENP6 block 67, SENP7 block 63 | SENP8 confirm inactive | SENP6 confirm 61 | SENP7 conf 88 | Casp3 select 78 | SENP luc ctr inactive
O=C(Nc1nc2c(s1)CCCC2)C1COc2ccccc2O1 (centres undefined)	SENP8 block-1 59.2, SENP6 block 66.7, SENP7 block 59.2 | SENP8 confirm 74.8 | SENP6 confirm 73.0 | SENP7 conf 91.8 | Casp3 select 66.6 | SENP luc ctr inactive
CCN(Cc1ccncc1)Cc1cn[nH]c1-c1ccc(OC)cc1F	none
CC(C(=O)OCC(=O)Nc1cccc(S(=O)(=O)N(C)C)c1)N1C(=O)c2ccccc2C1=O (centres undefined)	none
Cc1ccc2oc(C(=O)Nc3nnc(C)s3)c(C)c2c1	SENP7 block 59 | SENP8 confirm inactive | SENP6 confirm inactive | SENP7 conf inactive | Casp3 select inactive | SENP luc ctr inactive
Cc1ccc(C(=O)OCC(=O)Nc2ccc(Cl)cn2)s1	none
COc1ccc(C(=O)/C=C/c2ccccc2F)c(OC(=O)c2ccc([N+](=O)[O-])cc2)c1	SENP6 block 60 | SENP8 confirm inactive | SENP6 confirm inactive | SENP7 conf inactive | Casp3 select inactive | SENP luc ctr inactive
Cc1cccc(N2C(=O)c3ccc(C(=O)Nc4ccccn4)cc3C2=O)c1	none
CSc1ccccc1NC(=O)Nc1cccc(Cl)c1Cl	none
